Measurements reported in ChEMBL document CHEMBL2384910, “Lead optimization of 5-amino-6-(2,2-dimethyl-5-oxo-4-phenylpiperazin-1-yl)-4-hydroxyhexanamides to reduce a cardiac safety issue: discovery of DS-8108b, an orally active renin inhibitor” (Bioorg Med Chem, 2013).
Substitutions are numbered along the chain they refer to. pIC50: −log10 of the molar value. Activity calls are given as the source filed them. No cut-off for these calls is given here.

How the values were obtained:
[1] = AUC (0 to 24 hrs) in cynomolgus monkey at 3 mg/kg, po by HPLC-MS/MS analysis; format: ADME, organism-based, Macaca fascicularis; parameters: time < 24 hr, dose 3 mg/kg, route oral; conditions: plasma
Outline: (§1)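 Blood sampled over 24 h, at least 7 time points; plasma levels by HPLC-MS/MS; parameters from non-compartmental analysis of concentration-time curves.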

Renin [2] = target: T1, Renin (Macaca fascicularis, UniProt Q6DLS0); test: Inhibition of renin in cynomolgus monkey plasma after 1 hr by RIA
T1 sequence (Q6DLS0 whole entry): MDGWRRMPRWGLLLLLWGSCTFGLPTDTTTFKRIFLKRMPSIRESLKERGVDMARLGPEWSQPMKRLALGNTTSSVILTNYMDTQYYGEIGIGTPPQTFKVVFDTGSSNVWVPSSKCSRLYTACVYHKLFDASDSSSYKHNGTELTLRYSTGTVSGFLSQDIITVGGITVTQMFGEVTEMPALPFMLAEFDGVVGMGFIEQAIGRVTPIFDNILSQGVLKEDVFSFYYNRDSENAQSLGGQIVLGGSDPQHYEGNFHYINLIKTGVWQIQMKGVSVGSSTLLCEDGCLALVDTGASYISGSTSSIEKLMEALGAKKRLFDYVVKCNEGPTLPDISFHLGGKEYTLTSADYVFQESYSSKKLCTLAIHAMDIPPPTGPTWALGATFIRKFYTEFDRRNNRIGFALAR
Outline: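 Pooled mixed-gender EDTA cynomolgus monkey plasma with pH adjusting solution and Inhibitor A, compound in 1% DMSO final, incubated 1 h at 37 °C. Angiotensin I by competitive RIA; uninhibited and 4 °C controls define % inhibition; IC50 from four-parameter fit; ratio is compound IC50 over aliskiren IC50 in same plasma batch; ≥2 replicates.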

[3] = Cmax in cynomolgus monkey at 3 mg/kg, po by HPLC-MS/MS analysis; format: ADME, organism-based, Macaca fascicularis; parameters: dose 3 mg/kg, route oral; conditions: in vivo; outline: as §1
Renin [4] = target: T2, Renin (Homo sapiens, UniProt P00797); test: Inhibition of human recombinant renin using Arg-Glu(EDANS)-Ile-His-Pro-Phe-His-Leu-Val-Ile-His-Thr-Lys (DABCYL)-Arg as substrate incubated for 10 mins prior to substrate addition measured after 90 mins by fluorescence assay
T2 sequence (P00797 whole entry): T1 sequence (Q6DLS0 whole entry) with A68T, L214I, A235S
Outline: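 Trypsin-activated recombinant human renin in 50 mM Tris-HCl pH 7.9, 100 mM NaCl, preincubated with compound 10 min at room temperature; FRET substrate Arg-Glu(EDANS)…Lys(DABCYL)-Arg added, 90 min at 37 °C.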

Rattus norvegicus [5] = test: Cardiotoxicity in Sprague-Dawley rat electrophysiology model assessed as QRS complex abnormalities at 10 mg/kg, iv by ECG analysis; format: toxicity, organism-based; parameters: dose 10 mg/kg, route intravenous; conditions: in vivo
Outline: (§2)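 Male Sprague-Dawley rats anesthetized with inactin 100 mg/kg ip; surface lead II ECG recorded continuously. Compounds given as iv bolus via right jugular vein catheter after stabilization; QRS complex abnormality scored as no, moderate or severe change; n = 2 at 10 mg/kg.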

[6] = target: T3, Renin (Macaca fascicularis) (UniProt Q6DLS0); test: Ratio of compound IC50 to aliskiren IC50 for renin in cynomolgus monkey plasma
T3 sequence (whole entry): T1 sequence (Q6DLS0 whole entry)

Heart [7] = test: Cardiotoxicity in anesthetized New Zealand White rabbit heart assessed as prolongation of QTc interval at 10 uM after 20 mins relative to baseline; format: toxicity, tissue-based, Oryctolagus cuniculus
Outline: (§3)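 Isolated Langendorff-perfused hearts from female NZW rabbits anesthetized with thiopental 30 mg/kg iv; heart excised into chilled Krebs-Henseleit solution. After parameters stabilized, compound perfused at 10, 30 and 100 µM for 20 min; ECG changes expressed as % change from baseline.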

Heart [8] = test: Cardiotoxicity in anesthetized New Zealand White rabbit heart assessed as prolongation of QRS width at 10 uM after 20 mins relative to baseline; format: toxicity, tissue-based, Oryctolagus cuniculus; outline: as §3
Heart [9] = test: Cardiotoxicity in anesthetized New Zealand White rabbit heart assessed as ventricular tachycardia and ventricular fibrillation at 30 uM after 20 mins; format: toxicity, tissue-based, Oryctolagus cuniculus; outline: as §3
Heart [10] = test: Cardiotoxicity in anesthetized New Zealand White rabbit heart assessed as prolongation of heart rate at 10 uM after 20 mins relative to baseline; format: toxicity, tissue-based, Oryctolagus cuniculus; outline: as §3
Heart [11] = test: Cardiotoxicity in anesthetized New Zealand White rabbit heart assessed as prolongation of […] at 10 uM after 20 mins relative to baseline; format: toxicity, tissue-based, Oryctolagus cuniculus; outline: as §3
Rattus norvegicus [12] = test: Cardiotoxicity in Sprague-Dawley rat electrophysiology model assessed as QRS complex abnormalities at 10 mg/kg, iv; format: toxicity, organism-based; parameters: dose 10 mg/kg, route intravenous; conditions: in vivo; outline: as §2
Rattus norvegicus [13] = species on record: Rattus norvegicus; test: Displacement of [3H]batrachotoxin from sodium channel (site 2) in Wistar rat brain at 10 uM relative to control; format: tissue-based
Outline: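 Rat brain membranes in modified Tris–HCl buffer, pH 7.4, incubated 1 h at 37 °C with 5 nM [3H]batrachotoxin plus test compound. Nonspecific binding defined with excess veratridine. Binding affinity is expressed as percent inhibition relative to vehicle control.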

Rattus norvegicus [14] = test: Toxicity in Sprague-Dawley rat electrophysiology model assessed as mortality at 3 to 10 mg/kg, iv; format: organism-based; parameters: dose 3-10 mg/kg, route intravenous; conditions: in vivo
Cynomolgus monkey [15] = test: Inhibition of renin in furosemide pretreated cynomolgus monkey plasma at 3 mg/kg, po; format: functional, organism-based; parameters: dose 3 mg/kg; conditions: Macaca fascicularis
Outline: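 Cynomolgus monkeys pretreated with furosemide given single oral dose 1, 3 or 10 mg/kg or vehicle 1% methylcellulose. Venous blood into EDTA-2Na tubes at 1, 2, 4, 8, 24 h, chilled, centrifuged cold, plasma frozen; plasma renin activity by radioimmunoassay.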

Cynomolgus monkey [16] = test: Cardiotoxicity in telemetered cynomolgus monkey assessed as ventricular tachycardia at 50 mg/kg, po; format: toxicity, organism-based, Macaca fascicularis, Cardiac ventricle; parameters: dose 50 mg/kg, route oral; conditions: in vivo
[17] = Half life in cynomolgus monkey at 3 mg/kg, po by HPLC-MS/MS analysis; format: ADME, organism-based, Macaca fascicularis; parameters: dose 3 mg/kg, route oral; conditions: in vivo; outline: as §1
Rattus norvegicus [18] = test: Cardiotoxicity in iv bolus dosed Sprague-Dawley rat electrophysiology model assessed as QRS complex abnormalities; format: toxicity, organism-based; conditions: in vivo; outline: as §2
[19] = Oral bioavailability in cynomolgus monkey at 3 mg/kg by HPLC-MS/MS analysis; format: ADME, organism-based, Macaca fascicularis; conditions: in vivo; outline: as §1
Cynomolgus monkey [20] = test: Cardiotoxicity in telemetered cynomolgus monkey assessed as ventricular fibrillation at 50 mg/kg, po; format: toxicity, organism-based, Macaca fascicularis, Cardiac ventricle; parameters: dose 50 mg/kg, route oral; conditions: in vivo
[21] = Volume of distribution at steady state in cynomolgus monkey at 1 mg/kg, iv by HPLC-MS/MS analysis; format: ADME, organism-based, Macaca fascicularis; parameters: dose 1 mg/kg, route intravenous; conditions: in vivo, read-out: Vdss
[22] = Clearance in cynomolgus monkey at 1 mg/kg, iv by HPLC-MS/MS analysis; format: ADME, organism-based, Macaca fascicularis; parameters: dose 1 mg/kg, route intravenous; conditions: in vivo
Cynomolgus monkey [23] = test: Inhibition of renin in furosemide pretreated cynomolgus monkey assessed as reduction in mean arterial blood pressure at 3 mg/kg, po; format: functional, organism-based; parameters: dose 3 mg/kg; conditions: Macaca fascicularis
Outline: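 Conscious freely moving telemetered cynomolgus monkeys (n = 6), furosemide 5 mg/kg/day im for 3 days before dosing; fasted from morning, fed ≥8 h post-dose. Oral 1, 3, 10 mg/kg or 1% methylcellulose, crossover design; arterial pressure recorded from −3 to 24 h; hourly mean MAP; mean ± SEM.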

Heart [24] = test: Cardiotoxicity in anesthetized New Zealand White rabbit heart assessed as prolongation of QRS width at 30 uM after 20 mins relative to baseline; format: toxicity, tissue-based, Oryctolagus cuniculus; outline: as §3
Heart [25] = test: Cardiotoxicity in anesthetized New Zealand White rabbit heart assessed as prolongation of […] at 30 uM after 20 mins relative to baseline; format: toxicity, tissue-based, Oryctolagus cuniculus; outline: as §3
Heart [26] = test: Cardiotoxicity in anesthetized New Zealand White rabbit heart assessed as prolongation of QTc interval at 30 uM after 20 mins relative to baseline; format: toxicity, tissue-based, Oryctolagus cuniculus; outline: as §3
Heart [27] = test: Cardiotoxicity in anesthetized New Zealand White rabbit heart assessed as prolongation of heart rate at 30 uM after 20 mins relative to baseline; format: toxicity, tissue-based, Oryctolagus cuniculus; outline: as §3

SMILES	pIC50 (Renin [2])	pIC50 (Renin [4])	Activity (Rattus norvegicus [5])	Ratio IC50 [6]	further results
CC(C)[C@H](C[C@H](O)[C@@H](N)CN1CC(=O)N(c2ccccc2Cl)CC1(C)C)C(=O)N[C@H]1CC[C@H](O)CC1.O=C(O)/C=C/C(=O)O	8.37	8.85	Non-toxic	0.8	AUC(0-t) at 24 h [1]: 75 ng·h/mL; Cmax [3]: 19 ng/mL
CC(C)[C@H](C[C@H](O)[C@@H](N)CN1CC(=O)N(c2ccccc2Cl)CC1(C)C)C(=O)Nc1ccc(F)cn1.O=C(O)/C=C/C(=O)O	8.47	9.05	Toxic	0.5	Activity (Heart [7]): 13.5%; Activity (Heart [8]): 74.7%; Activity (Heart [9]): Toxic; Activity (Heart [10]): -3.7%; Activity (Heart [11]): 64.1%
CC[C@H](C[C@H](O)[C@@H](N)CN1CC(=O)N(c2ccccc2Cl)CC1(C)C)C(=O)NC1C2CC3CC1CC(C(N)=O)(C3)C2.O=C(O)/C=C/C(=O)O (stereo partly drawn)	8.92	8.89	–	0.5	AUC(0-t) at 24 h [1]: 90 ng·h/mL; Cmax [3]: 19 ng/mL
CCN(CC)CC(=O)Nc1c(C)cccc1C [LIDOCAINE]	–	–	–	–	Activity (Rattus norvegicus [12]): Toxic
CC(C)[C@H](C[C@H](O)[C@@H](N)CN1CC(=O)N(c2ccccc2Cl)CC1(C)C)C(=O)NCC(C)(C)C.O=C(O)/C=C/C(=O)O	8.52	9.00	Toxic	0.5	AUC(0-t) at 24 h [1]: 460 ng·h/mL; Activity (Rattus norvegicus [13]): 87%; Activity (Rattus norvegicus [14]): Toxic; inhibition (Cynomolgus monkey [15]): Active; Activity (Cynomolgus monkey [16]): Toxic; half-life [17]: 15.3 h; Activity (Rattus norvegicus [18]): Dose-dependent effect; Activity (Heart [7]): -1.5%; Activity (Heart [8]): 15.6%; Cmax [3]: 111 ng/mL; Activity (Heart [9]): Toxic; bioavailability [19]: 26.4%; Activity (Heart [10]): -4.6%; Activity (Cynomolgus monkey [20]): Toxic; Activity (Heart [11]): 68.9%; Vd [21]: 23.5 L/kg; clearance [22]: 28.4 mL/min/kg; inhibition (Cynomolgus monkey [23]): Active
CC(C)[C@H](C[C@H](O)[C@@H](N)CN1CC(=O)N(c2ccccc2Cl)CC1(C)C)C(=O)N[C@H]1C2CC3CC1C[C@](O)(C3)C2.O=C(O)/C=C/C(=O)O	8.66	8.89	Non-toxic	0.9	–
CC[C@H](C[C@H](O)[C@@H](N)CN1CC(=O)N(c2cc(F)ccc2Cl)CC1(C)C)C(=O)N[C@H]1C2CC3CC1C[C@](O)(C3)C2.O=C(O)/C=C/C(=O)O	8.44	8.85	Non-toxic	0.7	–
CC(C)CNC(=O)[C@@H](C[C@H](O)[C@@H](N)CN1CC(=O)N(c2ccccc2Cl)CC1(C)C)C(C)C.O=C(O)/C=C/C(=O)O	8.40	8.85	Toxic	0.7	–
CC[C@H](C[C@H](O)[C@@H](N)CN1CC(=O)N(c2ccccc2Cl)CC1(C)C)C(=O)Nc1ccc(C)cc1.O=C(O)/C=C/C(=O)O	7.55	8.49	Toxic	4.5	–
CC(C)[C@H](C[C@H](O)[C@@H](N)CN1CC(=O)N(c2ccccc2Cl)CC1(C)C)C(=O)NCC(C)(C)O.O=C(O)/C=C/C(=O)O	7.82	8.62	Non-toxic	1.9	–
CC(C)[C@H](C[C@H](O)[C@@H](N)CN1CC(=O)N(c2ccccc2Cl)CC1(C)C)C(=O)Nc1ccncc1.O=C(O)/C=C/C(=O)O	7.82	8.80	Toxic	1.5	–
CC[C@H](C[C@H](O)[C@@H](N)CN1CC(=O)N(c2ccccc2Cl)CC1(C)C)C(=O)NCC(C)(C)CO.O=C(O)/C=C/C(=O)O	8.28	8.80	Non-toxic	0.8	Activity (Heart [24]): 1.7%; Activity (Heart [25]): 3.4%; Activity (Heart [7]): -2.1%; Activity (Heart [8]): 3.8%; Activity (Heart [10]): -3.5%; Activity (Heart [11]): -7.8%; Activity (Heart [26]): -5.4%; Activity (Heart [27]): -4.3%
CC[C@H](C[C@H](O)[C@@H](N)CN1CC(=O)N(c2ccccc2Cl)CC1(C)C)C(=O)Nc1ccc(F)cc1.O=C(O)/C=C/C(=O)O	8.47	8.80	Toxic	0.9	–
C[C@H](C[C@H](O)[C@@H](N)CN1CC(=O)N(c2ccccc2Cl)CC1(C)C)C(=O)N[C@H]1C2CC3CC1C[C@](O)(C3)C2.O=C(O)/C=C/C(=O)O	8.14	8.96	Non-toxic	1.6	–
CN1CC(=O)N(c2ccccc2Cl)CC1(C)C	–	–	–	–	Activity (Rattus norvegicus [12]): Non-toxic
